The source of these data is ChEMBL document CHEMBL3244281, “Antiviral activity of some beta-diketones. 3. Aryl bis(beta-diketones). Antiherpetic activity” (1978).

For experiment [1], the system named is Human alphaherpesvirus 2. As to the kind of experiment: Antiviral activity against HSV2.
Experiment [2] relates to Human alphaherpesvirus 1. Kind of experiment: Antiviral activity against HSV1. Type of experiment: functional.
Experiment [3] deals with Human alphaherpesvirus 2. As to the kind of experiment: Antiviral activity against HSV2 Curtis infected in monkey BSC-1 cells assessed as reduction of plaque formation at 3 ug/ml after 4 days using crystal violet staining relative to control. The class given is functional. The settings on record: Human alphaherpesvirus 2, Curtis, BSC-1, 96 h. In short, it runs like this:
(§1)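 BSC-1 monolayers, 4 days old and confluent, were infected with 20-60 PFU in MEM + 2% FCS. They were overlaid with agar (1% ionagar + 2× M-199 + 5% FCS) containing compound, four flasks per condition. Uninfected monolayers with compound served as controls. Flasks were incubated inverted at 37 °C for 4 days, formalin-fixed overnight at 4 °C and crystal violet-stained. Mean plaque count gave % reduction versus infected untreated cultures.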

The test system of experiment [4] is Human alphaherpesvirus 1. Kind of experiment: Antiviral activity against HSV1 Sheely infected in monkey BSC-1 cells assessed as reduction of plaque formation at 4 ug/ml after 4 days using crystal violet staining relative to control. The settings on record: Human alphaherpesvirus 1, Sheely, BSC-1, in Primates, 96 h. The class given is functional. In short, it runs like this:
as §1

Experiment [5] concerns Human alphaherpesvirus 2. As to the kind of experiment: Antiviral activity against HSV2 Curtis infected in monkey BSC-1 cells assessed as reduction of plaque formation at 4 ug/ml after 4 days using crystal violet staining relative to control. Type of experiment: functional. The settings on record: Human alphaherpesvirus 2, Curtis, BSC-1, in Primates, 96 h. In short, it runs like this:
as §1

The subject of experiment [6] is Human alphaherpesvirus 1. As to the kind of experiment: Antiviral activity against HSV1 Sheely infected in monkey BSC-1 cells assessed as reduction of plaque formation at 2 ug/ml after 4 days using crystal violet staining relative to control. The class given is functional. The settings on record: Human alphaherpesvirus 1, Sheely, BSC-1, in Primates, 96 h. A digest of the protocol:
as §1

For experiment [7], the system named is Human alphaherpesvirus 1. Kind of experiment: Antiherpetic activity against HSV1 AA infected in guinea pig skin assessed as reduction of scab formation at 2% administered 24 hrs after infection as vanishing cream base daily 5 times for 4 days. Type of experiment: functional, organism-based. In short, it runs like this:
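Guinea pigs had HSV-1 applied to shaved, epilated flanks: 0.1 mL tissue-culture virus (titer 10^6.25 TCID50) driven in by multiple vaccination-gun punctures. A 2% vanishing-cream preparation was applied topically from 24 h postinfection, five times daily for 4 days. Placebo-treated animals served as controls. Two scorers rated vesicles and followed lesions and scabbing to day 7.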

For experiment [8], the system named is Human alphaherpesvirus 1. As to the kind of experiment: Antiviral activity against HSV1 Sheely infected in monkey BSC-1 cells assessed as reduction of plaque formation at 3 ug/ml after 4 days using crystal violet staining relative to control. The class given is functional. The settings on record: Human alphaherpesvirus 1, Sheely, BSC-1, in Primates, 96 h. A digest of the protocol:
as §1

Experiment [9] deals with Human alphaherpesvirus 2. As to the kind of experiment: Antiviral activity against HSV2 Curtis infected in monkey BSC-1 cells assessed as reduction of plaque formation at 2 ug/ml after 4 days using crystal violet staining relative to control. Type of experiment: functional. The settings on record: Human alphaherpesvirus 2, Curtis, BSC-1, in Primates, 96 h. A digest of the protocol: as §1

≈ marks a conversion by molar mass, not a printed value. Calls of active or inactive are those of the source. The rule behind the calls is not given here.

As for `CCC(=O)C(CCCCCOc1ccc(OCCCCC(C(=O)CC)C(=O)CC)cc1)C(=O)CC`, the MIC result in experiment [1] was “inactive”.
`CCC(=O)C(CCCCCCOc1cc(Cl)c(OCCCCCCC(C(=O)CC)C(=O)CC)cc1Cl)C(=O)CC` yielded an MIC in [2] of 6 µg/mL (≈ 10 µM).
In experiment [2], `CCC(=O)C(CCCCCCCOc1ccc(OCCCCCCCC(C(=O)CC)C(=O)CC)cc1)C(=O)CC` registered an MIC of 25 µg/mL (≈ 44.7 µM).
In turn, `CCC(=O)C(CCCCOc1ccc(OCCCCC(C(=O)CC)C(=O)CC)cc1)C(=O)CC` yielded an MIC in experiment [2] of 3 µg/mL (≈ 6.32 µM).
On to `CCC(=O)C(CCCCOc1ccc(OCCCC(C(=O)CC)C(=O)CC)cc1)C(=O)CC`, for which, in experiment [1], the MIC entry was “inactive”.
On to `CCC(=O)C(CCCOc1ccc(OCCCC(C(=O)CC)C(=O)CC)cc1)C(=O)CC`, for which the MIC entry in experiment [1] is “inactive”.
As to `CCC(=O)C(CCCCCCOc1cccc(OCCCCCCC(C(=O)CC)C(=O)CC)c1)C(=O)CC`, the MIC in experiment [2] stood at 12 µg/mL (≈ 22.6 µM).
In turn, `CCC(=O)C(CCCCCCOc1ccc(OCCCCCCC(C(=O)CC)C(=O)CC)c(C)c1)C(=O)CC` returned an MIC in [2] of 25 µg/mL (≈ 45.9 µM).
Still for that read-out and setting: with `CCC(=O)C(CCCCCCOc1ccc(OCCCCCCC(C(=O)CC)C(=O)CC)c(Cl)c1)C(=O)CC` the figure was 6 µg/mL (≈ 10.6 µM); with `CCC(=O)C(CCCCCOc1ccc(OCCCCCC(C(=O)CC)C(=O)CC)cc1)C(=O)CC`, 3 µg/mL (≈ 5.97 µM).
With `CCC(=O)C(CCCCCCCCOc1ccc(OCCCCCCCCC(C(=O)CC)C(=O)CC)cc1)C(=O)CC`, the MIC result in experiment [1] is “inactive”.
The inhibition is how much of the control response was suppressed. With `CCC(=O)C(CCCCCCOc1ccc(OCCCCCCC(C(=O)CC)C(=O)CC)cc1)C(=O)CC`, the results for the inhibition at 3 µg/mL in experiment [3] and in experiment [8] were 59% and 43%, respectively. The inhibition at 4 µg/mL in [4] worked out at 89%; in [5] it was 93%. Further, the inhibition at 2 µg/mL amounted to 21% in experiment [6] and 18% in experiment [9]. Besides, the result in experiment [7] was Active. Further, in [2], the MIC turned out to be 6 µg/mL (≈ 11.3 µM).
